Compounds with a hit are over-represented: about 1.6% of the library has one in this group of screens.
MBD2 inh: inhibitors of MBD2 binding to methylated DNA, primary screen, biochemical, TR-FRET, DNA-binding domain, human. MBD2 binding to methylated oligonucleotide. 0.31% of 370,000 active. inhibition, % at 4.4 µM; in the data active = inhibition above about 13%
Target sequence (Q9UBB5 whole entry, looked up, the tested form may be a part): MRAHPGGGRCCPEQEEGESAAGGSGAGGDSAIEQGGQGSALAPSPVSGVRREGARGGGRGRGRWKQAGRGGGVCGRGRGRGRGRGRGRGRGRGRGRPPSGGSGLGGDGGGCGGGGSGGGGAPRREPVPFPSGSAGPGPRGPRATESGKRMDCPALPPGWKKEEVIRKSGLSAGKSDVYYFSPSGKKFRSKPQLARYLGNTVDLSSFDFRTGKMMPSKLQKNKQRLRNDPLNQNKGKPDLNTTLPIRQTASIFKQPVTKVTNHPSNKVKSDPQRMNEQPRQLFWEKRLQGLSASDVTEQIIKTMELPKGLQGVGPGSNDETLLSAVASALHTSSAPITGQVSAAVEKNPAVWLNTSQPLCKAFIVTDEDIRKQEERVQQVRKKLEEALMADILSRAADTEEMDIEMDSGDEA
LEDGF integ inh: blockers of LEDGF/p75-dependent integrase strand transfer – biochemical, TR-FRET, high throughput, primary screen | AID 743269, 2014 | TR-FRET IN-LEDGF/p75 DNA integration, Eu/Cy5 | 0.64% of 370,000 active | inhibition, % at 3.7 µM;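 active = inhibition above the screen-wide mean plus 3 SD, cut at about 13% in these data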;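 note: signal is the Cy5 over europium emission ratio at 671 and 618 nm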
TDP2 absorb: human TDP2 enzyme inhibitors, primary screen, biochemical, epi absorbance, recombinant enzyme | Tyrosyl-DNA phosphodiesterase 2 (Homo sapiens), O95551 | T5PNP hydrolysis, p-nitrophenol absorbance 415 nm | inhibition, % at 12.8 µM | 0.34% of 370,000 active | AID 720702, 2013;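 active = inhibition above the mean of all tested compounds plus 3 SD, set per campaign, cut at about 25% in these data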
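Test system: human TDP2 enzyme; Input: 120 nM TDP2 per well; Buffer or medium: Mg2+-containing Tris-HCl buffer, pH 7.5; Reagent: 5 mM T5PNP; Dosing: 12.8 µM single point, 1% DMSO; Incubation: reaction 2 h, 37 °C; Detection: p-Nitrophenol epi absorbance; Read-out: % inhibition relative to enzyme-containing and enzyme-free wells; Replicates: single well per compound.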
UHRF1 MBD2 ctr: UHRF1 methylated DNA binding inhibitors, primary screen, counter-screen for MBD2 inhibitor project, biochemical, TR-FRET, human UHRF1, single concentration. 0.75% of 370,000 active. AID 687016, 2013. UHRF1 binding to methylated oligo. inhibition, % at 4.4 µM. E3 ubiquitin-protein ligase UHRF1 (Homo sapiens), Q96T88; in the data active = inhibition above about 21%;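 note: UHRF1 SRA domain binding a hemimethylated CpG hairpin DNA probe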
IN multimer act: HIV-1 IN multimer formation enhancers, counter-screen for LEDGF/p75 integration inhibitor project, biochemical, TR-FRET. shares compounds with LEDGF integ inh. TR-FRET HIV-1 integrase multimerization. activation, % at 7.7 µM. 17% of 2,000 active; in the data active = activation above about 8.9%
TR-FRET interf: TR-FRET optical interference artefacts, confirmation, artefact control for LEDGF/p75-dependent integration inhibitor project, biochemical, HIV-1 IN multimerization; shares compounds with LEDGF integ inh; TR-FRET optical interference counterscreen; inhibition, % at 7.7 µM; 2,000 tested, under 10 active;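 active = inhibition above the mean over all tested compounds plus 3 SD, which no compound reached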
IN-LEDGF confirm: inhibitors of HIV-1 IN-LEDGF/p75 DNA integration, confirmation, biochemical, TR-FRET. shares compounds with LEDGF integ inh. 36% of 2,000 active. AID 1053136, 2014. inhibition, % at 3.7 µM. TR-FRET LEDGF/p75-dependent HIV-1 integration; in the data active = inhibition above about 14%
Each line names hits and unclear results; the compound was inactive in the other large screens (follow-up assays come after a bar, where shown).

CN1CCCc2cc(C=O)ccc21	none
Cc1ccc(S(=O)(=O)c2nc(-c3ccco3)oc2SC(C)C)cc1	LEDGF integ inh 16 | IN multimer act inactive | TR-FRET interf inactive | IN-LEDGF confirm inactive
CC(CCc1ccccc1)NC(=O)CN1CCc2ccccc2C1 (configuration not stated)	LEDGF integ inh 15, UHRF1 MBD2 ctr 22 | IN multimer act inactive | TR-FRET interf inactive | IN-LEDGF confirm inactive
COC(=O)c1cccc(NC(=O)Cn2nnc3ccccc32)c1	LEDGF integ inh 19 | IN multimer act inactive | TR-FRET interf inactive | IN-LEDGF confirm inactive
COc1ccccc1N(CC(=O)NC1CCCCC1C)S(=O)(=O)c1cccs1 (configuration not stated)	LEDGF integ inh 34 | IN multimer act inactive | TR-FRET interf inactive | IN-LEDGF confirm inactive
COc1ccc2c3c(ccc2c1)C(=O)/C(=C/O)CC3	LEDGF integ inh 17 | IN multimer act inactive | TR-FRET interf inactive | IN-LEDGF confirm 27
O=C(NC(=S)Nc1ccccc1N1CCCCC1)c1ccco1	none
CCCCc1c(-c2ccccc2OC)ncn1CCc1cccc(OC)c1	none
COc1ccc(CC(=O)O/N=C(\N)Cc2cccc3ccccc23)cc1	LEDGF integ inh 14 | IN multimer act inactive | TR-FRET interf inactive | IN-LEDGF confirm inactive
COc1cc(NC(=O)c2cc(Cl)ccc2Cl)ccc1-c1cc2ccccc2oc1=O	LEDGF integ inh 35 | IN multimer act inactive | TR-FRET interf inactive | IN-LEDGF confirm inactive
CCOC(=O)CC[C@H]1CC[C@]2(CCCN(Cc3ccccc3)C2)O1	none
C/C(=N/NC(=O)c1cc(O)c(O)c(O)c1)c1ccc([N+](=O)[O-])cc1	LEDGF integ inh 31, UHRF1 MBD2 ctr 22 | IN multimer act 19 | TR-FRET interf inactive | IN-LEDGF confirm 51
CN(Cc1ccccc1)Cc1nc2c(c(=O)n(C)c(=O)n2C)n1CCc1ccccc1	LEDGF integ inh 23 | IN multimer act inactive | TR-FRET interf inactive | IN-LEDGF confirm inactive
Cc1ccc2c(c1)C1CS(=O)(=O)N(CCc3ccccc3)C(=O)N1C2 (configuration not stated)	none
Oc1ccc(-c2csc(Nc3cccc4ccccc34)n2)cc1O	LEDGF integ inh 24 | IN multimer act 17 | TR-FRET interf inactive | IN-LEDGF confirm 68
Nc1cc(=O)[nH]c(SCC(=O)Nc2cccc([N+](=O)[O-])c2)n1	LEDGF integ inh 56 | IN multimer act inactive | TR-FRET interf inactive | IN-LEDGF confirm inactive
O=C(CCN1CCOCC1)N1c2ccccc2Sc2ccc(Cl)cc21	LEDGF integ inh 17 | IN multimer act inactive | TR-FRET interf inactive | IN-LEDGF confirm inactive
Cc1cc(C(=O)O[C@H]2CCC[C@]3(C(=O)N(Cc4ccccc4)c4ccccc43)[C@H]2NC(=O)CCc2ccccc2)no1	none
CCN(CC)C(=O)CC[C@@H]1CC[C@]2(CCCN(Cc3nccs3)C2)O1	none
Cc1c(C)n(Cc2ccc(-c3ccccc3C(=O)O)cc2)c2ccc(C(=O)N[C@@H](C)c3ccc([N+](=O)[O-])cc3)cc12	none
CCCCn1c(N)c(N(CCOC)C(=O)c2ccc(N3CCCC3)c([N+](=O)[O-])c2)c(=O)[nH]c1=O	LEDGF integ inh 27 | IN multimer act inactive | TR-FRET interf inactive | IN-LEDGF confirm inactive
COc1ccc(OCc2nn3c(-c4ccco4)nnc3s2)cc1	none
Cc1ccccc1OCC(O)Cn1c2ccccc2c2ccccc21 (configuration not stated)	none
CCOC(=O)Cc1nc(N2CCCN(C(C)=O)CC2)c2c(C)c(C(=O)OCC)sc2n1	none

Source: PubChem (The Scripps Research Institute Molecular Screening Center)
